We go through 2 compounds from ChEMBL document CHEMBL4842351, “Synthesis and evaluation of novel and potent protease activated receptor 4 (PAR4) antagonists based on a quinazolin-4(3H)-one scaffold” (Eur J Med Chem, 2021).

For data set [1], the system named is Platelet. The data set is described as follows: Antiplatelet activity against collagen-induced human platelet aggregation in platelet in platelet rich plasma assessed as inhibition of platelet aggregation at 10 uM by photo-turbidimetry method. The data set is classed as functional, cell-based. Summed up: (§1)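 Human PRP prepared as for the aggregation assay and adjusted to 3×10⁸/mL. Compound preincubated for 5 min at 37 °C, then aggregation triggered by AYPGKF, SFLLRN, collagen, ADP or U46619. Maximum percent inhibition taken from 5 min light-transmittance traces. Mean ± SD, n=3.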

Data set [2] in a line: Cytotoxicity against HEK293T cells assessed as cell viability at 1 uM incubated for 48 hrs by CCK-8 assay. The data set is classed as cell-based, HEK-293T. Conditions: human, read-out: Activity. In a few lines: (§2)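 HEK293 cells in exponential growth, 4000/well, left to adhere overnight, then exposed to three compound concentrations for 48 h. Equal-volume DMSO served as control. CCK-8 added for 2 h at 37 °C in the dark, absorbance read at 450 nm. Viability = OD sample/OD control × 100; mean ± SD, n=3.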

Data set [3] has as its system Platelet. The data set is described as follows: Antiplatelet activity against U46619-induced human platelet aggregation in platelet in platelet rich plasma assessed as inhibition of platelet aggregation at 10 uM by photo-turbidimetry method. The data set is classed as functional, cell-based. In a few lines:
as §1

Data set [4] is described as follows: Metabolic stability in human liver microsomes assessed as intrinsic clearance incubated for 60 mins by LC-MS/MS analysis. The data set is classed as ADME, Microsome. As to conditions: 1 h.
Data set [5] can be described thus: Cytotoxicity against HEK293T cells assessed as cell viability at 10 uM incubated for 48 hrs by CCK-8 assay. It is filed as cell-based, HEK-293T. As to conditions: human, read-out: Activity. In a few lines:
as §2
A general note: Formazan colour is commonly taken as a measure of viable cells.

Data set [6] in a line: Metabolic stability in rat liver microsomes assessed as half life incubated for 60 mins by LC-MS/MS analysis. It is filed as ADME, Microsome. Summed up: (§3)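 Human, rat or mouse liver microsomes in potassium phosphate buffer at pH ~7.4, warmed to 37 °C with compound (DMSO stock diluted in acetonitrile). Reaction started with NADPH; no-NADPH negative controls. Aliquots taken at 0 and 60 min, quenched in ice-cold acetonitrile with internal standard, and parent measured by LC/MS/MS. t1/2 = 0.693/k from ln concentration vs time; CLint derived from t1/2. Triplicate; mean ± SD.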

Data set [7] can be described thus: Metabolic stability in mouse liver microsomes assessed as half life incubated for 60 mins by LC-MS/MS analysis. The data set is classed as ADME, Microsome. In a few lines: as §3
On the technique in general: Liver microsomes are a subcellular fraction often used to study metabolism.

For data set [8], the system named is Platelet. The data set is described as follows: Antiplatelet activity against SFLLRN-NH2-induced human platelet in platelet rich plasma assessed as inhibition of platelet aggregation at 10 uM by photo-turbidimetry method. It is filed as functional, cell-based. In a few lines:
as §1

The subject of data set [9] is Platelet. The data set is described as follows: Antiplatelet activity against AYPGKF-NH2-induced human platelet in platelet rich plasma assessed as inhibition of platelet aggregation at 10 uM by photo-turbidimetry method. It is filed as functional, cell-based. Summed up: as §1
A short description of data set [10]: Metabolic stability in mouse liver microsomes assessed as intrinsic clearance incubated for 60 mins by LC-MS/MS analysis. It is filed as ADME, Microsome. As to conditions: 1 h. In a few lines: as §3
A short description of data set [11]: Metabolic stability in human liver microsomes assessed as half life incubated for 60 mins by LC-MS/MS analysis. It is filed as ADME, Microsome.
Data set [12] addresses T1, Proteinase-activated receptor 2 (Homo sapiens, UniProt P55085).
T1 sequence (P55085 whole entry): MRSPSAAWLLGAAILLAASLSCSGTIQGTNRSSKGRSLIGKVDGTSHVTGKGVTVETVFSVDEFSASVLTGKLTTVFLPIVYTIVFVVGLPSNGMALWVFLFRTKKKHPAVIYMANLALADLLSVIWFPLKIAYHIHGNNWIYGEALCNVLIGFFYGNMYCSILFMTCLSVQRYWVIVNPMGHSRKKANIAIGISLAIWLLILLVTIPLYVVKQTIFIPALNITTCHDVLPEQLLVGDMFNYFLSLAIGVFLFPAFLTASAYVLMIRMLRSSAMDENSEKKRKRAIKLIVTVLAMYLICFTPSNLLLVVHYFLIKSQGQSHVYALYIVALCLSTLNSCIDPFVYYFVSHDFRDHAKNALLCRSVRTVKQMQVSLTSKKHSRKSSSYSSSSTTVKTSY
The data set is described as follows: Antagonist activity at human PAR2 expressed in Ga15-HEK293 cells assessed as reduction in PAR2 AP 2-furoyl-LIGRLO-NH2-induced cytosolic calcium incubated for 24 hrs by FLIPR - calcium mobilization assay. The data set is classed as functional, cell-based. Summed up: (§4)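 HEK293/Gα15 cells stably expressing human PAR1, PAR2 or PAR4, seeded at 45,000 cells/well and grown for 24 h at 37 °C, 5% CO₂. Cells loaded with calcium dye for 60 min at 37 °C in the dark. Compounds diluted from DMSO in HBSS and preincubated in the dark at room temperature. Agonists: SFFLRR (PAR1), 2-furoyl-LIGRLO-NH₂ (PAR2), AYPGKF-NH₂ (PAR4). Fluorescence read on FLIPR; 10-point half-log curves; mean of ≥2 determinations.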
For orientation: Calcium assays in cells follow changes in intracellular calcium, usually with a dye or a luminescent sensor.

The test system of data set [13] is Platelet. The data set is described as follows: Antiplatelet activity against ADP-induced human platelet aggregation in platelet in platelet rich plasma assessed as inhibition of platelet aggregation at 10 uM by photo-turbidimetry method. It is filed as functional, cell-based. Summed up:
as §1

A short description of data set [14]: Cytotoxicity against HEK293T cells assessed as cell viability at 20 uM incubated for 48 hrs by CCK-8 assay. The data set is classed as cell-based, HEK-293T. Conditions: human, read-out: Activity. In a few lines: as §2
Data set [15] in a line: Metabolic stability in rat liver microsomes assessed as intrinsic clearance incubated for 60 mins by LC-MS/MS analysis. The data set is classed as ADME, Microsome. Conditions: 1 h. In a few lines:
as §3

Data set [16] addresses T2, Proteinase-activated receptor 1 (Homo sapiens, UniProt P25116).
T2 sequence (P25116 whole entry): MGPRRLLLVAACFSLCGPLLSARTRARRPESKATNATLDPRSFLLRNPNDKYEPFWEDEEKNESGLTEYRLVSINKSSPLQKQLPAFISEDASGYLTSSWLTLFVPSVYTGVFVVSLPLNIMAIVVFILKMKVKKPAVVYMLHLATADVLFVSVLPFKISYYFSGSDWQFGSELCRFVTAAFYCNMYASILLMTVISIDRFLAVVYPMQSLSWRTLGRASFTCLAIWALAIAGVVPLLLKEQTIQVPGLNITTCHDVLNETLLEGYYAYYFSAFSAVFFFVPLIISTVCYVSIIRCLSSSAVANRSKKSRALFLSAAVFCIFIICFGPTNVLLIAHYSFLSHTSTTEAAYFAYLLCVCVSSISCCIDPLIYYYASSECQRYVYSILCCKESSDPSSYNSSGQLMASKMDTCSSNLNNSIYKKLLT
The data set is described as follows: Antagonist activity at human PAR1 expressed in Ga15-HEK293 cells assessed as reduction in PAR1 AP SFFLRR-NH2-induced cytosolic calcium incubated for 24 hrs by FLIPR - calcium mobilization assay. The data set is classed as functional, cell-based. In a few lines:
as §4

Data set [17] concerns the target T3, Proteinase-activated receptor 4 (Homo sapiens, UniProt Q96RI0).
T3 sequence (Q96RI0 whole entry): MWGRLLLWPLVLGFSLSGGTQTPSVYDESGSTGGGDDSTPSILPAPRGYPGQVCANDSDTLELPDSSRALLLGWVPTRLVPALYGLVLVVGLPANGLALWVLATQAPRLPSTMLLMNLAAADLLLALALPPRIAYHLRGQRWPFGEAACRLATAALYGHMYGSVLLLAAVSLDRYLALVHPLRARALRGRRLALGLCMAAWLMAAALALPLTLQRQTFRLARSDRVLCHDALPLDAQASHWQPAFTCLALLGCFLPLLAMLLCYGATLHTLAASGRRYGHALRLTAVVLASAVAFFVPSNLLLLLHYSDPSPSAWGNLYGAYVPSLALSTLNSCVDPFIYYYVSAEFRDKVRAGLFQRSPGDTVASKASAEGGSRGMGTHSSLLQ
The data set is described as follows: Antagonist activity at human PAR4 expressed in Ga15-HEK293 cells assessed as reduction in PAR4 AP AYPGKF-NH2-induced cytosolic calcium incubated for 24 hrs by FLIPR - calcium mobilization assay. The data set is classed as functional, cell-based. Summed up:
as §4

Calls of active or inactive are those of the source. No cut-off for these calls is given here.

In the case of `Cc1cc(-c2nc3c(Cl)cc(OCCNS(=O)(=O)c4ccc(C(F)(F)F)cc4)cc3s2)c2ncn(C)c(=O)c2c1`, the result in the data set with Platelet [1], in the data set with Platelet [3], in the data set with Platelet [8] and in the data set with Platelet [13] was inactive. Moreover, the viability at 48 h, 1 µM in [2] came to 87.7%. Moreover, the CLH in data set [4] is 3.51 mL/min/g; in data set [10] it was 12.8 mL/min/g; in data set [15] it was 7.73 mL/min/g. For the same compound, the viability at 48 h, 10 µM in [5] was 76.8%. For the same compound, the values for the half-life in data set [6], in data set [7] and in data set [11] were 5.38 h, 7.13 h and 7.4 h, respectively. Besides, in the data set with Platelet [9], the outcome was Active. Besides, the IC50 (usually the concentration needed to halve the response being measured) is > 1000 nM in data set [12], > 3160 nM in [16] and 1.2 nM in [17]. Moreover, the viability at 48 h, 20 µM in [14] is 61.8%.

As for `COc1cc(Cl)c2nc(-c3cc(C)cc4c(=O)n(C)cnc34)sc2c1`, the outcome in the data set on Platelet [1], with Platelet [3], in the data set on Platelet [8] and in the data set on Platelet [13] was inactive. For the same compound, in data set [2], the viability at 48 h, 1 µM amounted to 91.3%. Besides, the CLH in data set [4] was found to be 36.6 mL/min/g; in data set [10] it was 19.3 mL/min/g; in data set [15], 78.1 mL/min/g. In data set [5], the viability at 48 h, 10 µM turned out to be 73.7%. For the same compound, the results for the half-life in data set [6], in [7] and in [11] were 0.532 h, 4.7 h and 0.71 h, respectively. For the same compound, the outcome in the data set on Platelet [9] was Active. Moreover, the half-inhibitory concentration (IC50) in data set [12] was > 1000 nM; in data set [16], > 3160 nM; in [17], 0.53 nM. The viability at 48 h, 20 µM in [14] came to 59.3%.
